Results from ChEMBL document CHEMBL1124009 (J Med Chem, 1988).
Positions of bridges follow the written chain, without caps; N, C: chain ends. Non-standard residues stand in square brackets, D forms with d. Residues, ends and D or L forms follow the SMILES beside them. Tic = O=C(O)[C@@H]1Cc2ccccc2CN1; Pen = CC(C)(S)[C@H](N)C(=O)O

How the values were obtained:
[1] = molecular target: Somatostatin receptor; assay: Binding affinity in competition with [125I]- CGP-23996 in somatostatin receptor binding to rat brain membrane
In short: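 Rat whole-brain membranes (adult male Sprague–Dawley) at 1.0% final tissue were incubated with 0.2 nM [125I]CGP 23,996 and analogues at 100–0.3 μM. Buffer was 50 mM Tris pH 7.4 with 2.0 mg/mL BSA, 20 μg/mL bacitracin and 5 mM MgCl2. Incubation ran 1 h at 37 °C and ended by rapid filtration through BSA-soaked GF/B filters.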

[2] = molecular target: Opioid receptors; mu & delta (Rattus norvegicus) (UniProt P33533+P33535); assay: Ratio of selective binding affinity of mu receptor to that of delta opioid receptor; assay type: protein assay
Opioid receptors; mu & delta (Rattus norvegicus), sequence (P33533 whole entry, looked up): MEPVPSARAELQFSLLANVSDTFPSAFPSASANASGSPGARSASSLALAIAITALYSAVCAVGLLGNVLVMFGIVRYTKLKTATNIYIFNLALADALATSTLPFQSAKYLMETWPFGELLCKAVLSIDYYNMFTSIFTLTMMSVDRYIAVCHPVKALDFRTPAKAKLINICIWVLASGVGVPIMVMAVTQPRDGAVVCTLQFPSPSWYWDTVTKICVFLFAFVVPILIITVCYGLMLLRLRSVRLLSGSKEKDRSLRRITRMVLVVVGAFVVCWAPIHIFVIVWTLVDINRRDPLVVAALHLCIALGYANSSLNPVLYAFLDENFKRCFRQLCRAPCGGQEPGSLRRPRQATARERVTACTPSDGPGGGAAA
Opioid receptors; mu & delta (Rattus norvegicus), sequence (P33535 whole entry, looked up): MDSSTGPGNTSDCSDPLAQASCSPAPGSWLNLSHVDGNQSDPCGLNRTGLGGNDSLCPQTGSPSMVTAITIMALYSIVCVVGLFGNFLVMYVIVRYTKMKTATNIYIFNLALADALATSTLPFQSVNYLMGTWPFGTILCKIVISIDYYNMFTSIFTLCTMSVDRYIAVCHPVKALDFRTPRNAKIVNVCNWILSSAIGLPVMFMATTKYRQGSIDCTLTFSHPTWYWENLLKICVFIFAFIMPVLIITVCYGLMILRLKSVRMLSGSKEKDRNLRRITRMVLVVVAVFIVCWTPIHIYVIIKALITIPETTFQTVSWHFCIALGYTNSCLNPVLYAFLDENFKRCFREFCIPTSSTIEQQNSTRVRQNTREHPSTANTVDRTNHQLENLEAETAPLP

[3] = Ratio of selective binding affinity of mu receptor to that of somatostatin receptor

For `CC(C)[C@H](NC(=O)[C@H]1NC(=O)[C@H]([C@@H](C)O)NC(=O)[C@H](CCCCN)NC(=O)[C@H](Cc2c[nH]c3ccccc23)NC(=O)[C@H](Cc2ccc(O)cc2)NC(=O)[C@@H](NC(=O)[C@H]2Cc3ccccc3CN2)CSSC1(C)C)C(N)=O`, the IC50 [1] was 1992 nM, the Ratio [2] was 46 and the Ratio [3] was 43.
`C[C@@H](O)[C@@H]1NC(=O)[C@H](CCCCN)NC(=O)C(Cc2c[nH]c3ccccc23)NC(=O)[C@H](Cc2ccc(O)cc2)NC(=O)[C@@H](NC(=O)[C@H](N)Cc2ccccc2)CSSC(C)(C)[C@@H](C(=O)N[C@@H](CC(=O)O)C(N)=O)NC1=O` (stereo in doubt) gave a Ratio [2] of over 2.9 and a Ratio [3] of 2.4.
Compound `C[C@@H](O)[C@@H]1NC(=O)[C@H](CCCCN)NC(=O)C(Cc2c[nH]c3ccccc23)NC(=O)[C@H](Cc2ccc(O)cc2)NC(=O)[C@@H](NC(=O)[C@H](N)Cc2ccccc2)CSSC(C)(C)[C@@H](C(N)=O)NC1=O` (stereo in doubt) has a Ratio [2] of over 87 and a Ratio [3] of 17.
Work on `C[C@@H](O)[C@@H]1NC(=O)[C@H](CCCCN)NC(=O)C(Cc2c[nH]c3ccccc23)NC(=O)[C@H](Cc2ccc(O)cc2)NC(=O)[C@@H](NC(=O)[C@H](N)Cc2ccccc2)CSSC(C)(C)[C@@H](C(=O)N[C@@H](CC(N)=O)C(N)=O)NC1=O` (stereo in doubt) yielded a Ratio [2] of over 77 and a Ratio [3] of 6.3.
With `C[C@@H](O)[C@H](NC(=O)[C@H]1NC(=O)[C@H]([C@@H](C)O)NC(=O)[C@H](CCCCN)NC(=O)[C@H](Cc2c[nH]c3ccccc23)NC(=O)[C@H](Cc2ccc(O)cc2)NC(=O)[C@@H](NC(=O)[C@@H](N)Cc2ccccc2)CSSC1(C)C)C(N)=O` the IC50 [1] was 1462 nM, the Ratio [2] was 312 and the Ratio [3] was 395.
`C[C@@H](O)[C@@H]1NC(=O)[C@H](CCCN)NC(=O)C(Cc2c[nH]c3ccccc23)NC(=O)[C@H](Cc2ccc(O)cc2)NC(=O)[C@@H](NC(=O)[C@H](N)Cc2ccccc2)CSSC(C)(C)[C@@H](C(N)=O)NC1=O` (stereo in doubt) gave a Ratio [2] of over 53 and a Ratio [3] of 253.
For `C[C@@H](O)[C@H](NC(=O)[C@H]1NC(=O)[C@H](CC(N)=O)NC(=O)[C@H](Cc2ccccc2)NC(=O)[C@@H](NC(=O)[C@@H](N)Cc2ccc(O)cc2)CSSC1(C)C)C(N)=O`, the IC50 [1] was “>= 10000 nM”, the Ratio [2] was over 1.3 and the Ratio [3] was over 1.3.
For `C[C@@H](O)[C@H](NC(=O)[C@H]1NC(=O)[C@H]([C@@H](C)O)NC(=O)[C@H](CCCN)NC(=O)C(Cc2c[nH]c3ccccc23)NC(=O)[C@@H](Cc2ccc(O)cc2)NC(=O)[C@@H](NC(=O)[C@H]2Cc3ccccc3CN2C(=O)CN)CSSC1(C)C)C(N)=O` (stereo in doubt), the Ratio [2] was 19 and the Ratio [3] was 70.
With `C[C@@H](O)[C@H](NC(=O)[C@H]1NC(=O)[C@H](CCCCN)NC(=O)C(Cc2c[nH]c3ccccc23)NC(=O)[C@@H](Cc2ccc(O)cc2)NC(=O)[C@@H](NC(=O)[C@H]2Cc3ccccc3CN2)CSSC1(C)C)C(N)=O` (stereo in doubt) the Ratio [2] was over 1 and the Ratio [3] was 1.5.
Compound `C[C@@H](O)[C@H](NC(=O)[C@H]1NC(=O)[C@H]([C@@H](C)O)NC(=O)[C@H](CCCCN)NC(=O)C(Cc2c[nH]c3ccccc23)NC(=O)[C@@H](Cc2ccc(O)cc2)NC(=O)[C@@H](NC(=O)[C@H]2Cc3ccccc3CN2)CSSC1(C)C)C(N)=O` (stereo in doubt) has a Ratio [2] of 7770 and a Ratio [3] of 791.
For `C[C@@H](O)[C@H](NC(=O)[C@H]1NC(=O)[C@H]([C@@H](C)O)NC(=O)[C@H](CCCN=C(N)N)NC(=O)[C@H](Cc2c[nH]c3ccccc23)NC(=O)[C@H](Cc2ccc(O)cc2)NC(=O)[C@@H](NC(=O)[C@@H]2Cc3ccccc3CN2)CSSC1(C)C)C(N)=O` (H-[Tic]CYWRT[Pen]T-NH2; disulfide 2-7), the IC50 [1] was 34336 nM, the Ratio [2] was 1060 and the Ratio [3] was 28600.
